Tests used:
[1] = Aqueous solubility of the compound in phosphate buffer at pH 7.4 incubated for 24 hrs by LC/MS/MS method; assay type: physicochemical
[2] = Intrinsic clearance in human liver microsomes; assay type: ADME; details: read-out: CLH
[3] = Intrinsic clearance in rat hepatocyte assessed per 10^6 cells; assay type: ADME, cell-based; details: hepatocytes, read-out: CLH
[4] = molecular target: Voltage-gated inwardly rectifying potassium channel KCNH2 (Homo sapiens, UniProt Q12809); experiment: Inhibition of human ERG expressed in CHO cells by patch clamp assay; assay type: cell-based
[5] = molecular target: T1, Casein kinase II subunit alpha (Homo sapiens, UniProt P68400); experiment: Binding affinity to His-tagged recombinant human CK2alpha (6 to 335 residues) after 50 to 116.7 mins by surface plasmon resonance assay
[6] = Antiproliferative activity against human […] cells after 72 hrs by alamar blue assay; assay type: functional; details: HCT-116, 72 h
[7] = Antiproliferative activity against human DLD1 cells after 72 hrs by alamar blue assay; assay type: functional; details: DLD-1, 72 h
[8] = Antiproliferative activity against human SW620 cells after 72 hrs by alamar blue assay; assay type: functional; details: SW-620, 72 h
Rattus norvegicus = experiment: AUC in rat at 10 mg/kg, po; assay type: ADME, organism-based; details: in vivo
[9] = Fraction unbound in human plasma at 10 uM by equilibrium dialysis method; assay type: ADME, cell-free
Hepatocyte = experiment: Drug metabolism in rat hepatocytes assessed as oxidative demethylated metabolite formation; assay type: ADME, cell-based
Liver microsome [10] = experiment: Drug metabolism in rat liver microsomes in presence of ABT; assay type: ADME
How it was run: (§1)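 Metabolite formation studied in rat and human liver microsome incubations with ABT present, to probe oxidative clearance.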

Liver microsome [11] = experiment: Drug metabolism in human liver microsomes in presence of ABT; assay type: ADME; how it was run: as §1
[12] = Inhibition of CK2 in mouse L-Wnt3a cells assessed as suppression of Wnt3a-mediated L S/L Super TOPFlash reporter gene transcription after 24 hrs; details: L Wnt-3A
[13] = molecular target: T1, Casein kinase II subunit alpha; experiment: Inhibition of full length N-terminal 6xHis-tagged recombinant human CK2alpha expressed in fall armyworm Sf21 cells using BODIPY-FL-RRRDDDSDDD-CONH2 as substrate after 90 mins by mobility shift assay
Casein kinase II = Casein kinase II (Homo sapiens, UniProt P19784+P67870+P68400); experiment: Inhibition of CK2 in human DLD1 HA-myr-AKT1 cells assessed as suppression of AKTser129 phosphorylation after 3 to 24 hrs by Western blot analysis
Casein kinase II, sequence (P67870 whole entry): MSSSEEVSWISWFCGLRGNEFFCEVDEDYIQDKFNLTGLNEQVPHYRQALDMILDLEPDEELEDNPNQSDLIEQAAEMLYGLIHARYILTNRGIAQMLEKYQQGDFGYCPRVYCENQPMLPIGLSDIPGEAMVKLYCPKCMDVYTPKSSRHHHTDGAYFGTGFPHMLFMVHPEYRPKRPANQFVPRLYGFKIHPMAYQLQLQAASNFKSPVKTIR
Casein kinase II, sequence (P68400 whole entry): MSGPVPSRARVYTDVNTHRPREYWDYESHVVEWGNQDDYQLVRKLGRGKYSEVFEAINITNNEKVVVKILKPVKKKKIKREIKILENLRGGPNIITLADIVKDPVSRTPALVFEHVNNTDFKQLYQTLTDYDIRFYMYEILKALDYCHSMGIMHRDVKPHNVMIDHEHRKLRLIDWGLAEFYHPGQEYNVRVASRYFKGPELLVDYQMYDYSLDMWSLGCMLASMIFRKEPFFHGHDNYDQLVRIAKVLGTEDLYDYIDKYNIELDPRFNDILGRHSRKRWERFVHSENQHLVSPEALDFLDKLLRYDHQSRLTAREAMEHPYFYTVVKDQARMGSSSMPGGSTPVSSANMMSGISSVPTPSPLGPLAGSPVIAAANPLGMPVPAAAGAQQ
Casein kinase II, sequence (P19784 whole entry): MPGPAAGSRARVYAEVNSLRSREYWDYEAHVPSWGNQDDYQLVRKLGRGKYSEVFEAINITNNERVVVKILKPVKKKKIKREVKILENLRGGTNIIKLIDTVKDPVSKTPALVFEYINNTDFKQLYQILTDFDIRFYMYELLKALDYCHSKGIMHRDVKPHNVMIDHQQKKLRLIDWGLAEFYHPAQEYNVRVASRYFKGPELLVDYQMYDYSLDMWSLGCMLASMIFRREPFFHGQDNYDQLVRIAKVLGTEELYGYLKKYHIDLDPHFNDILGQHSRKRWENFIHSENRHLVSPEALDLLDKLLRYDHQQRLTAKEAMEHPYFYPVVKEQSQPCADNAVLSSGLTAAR

T1 sequence (P68400 whole entry, the tested form may be a part): as the sequence (P68400 whole entry) above
Voltage-gated inwardly rectifying potassium channel KCNH2, sequence (Q12809 whole entry, the tested form may be a part): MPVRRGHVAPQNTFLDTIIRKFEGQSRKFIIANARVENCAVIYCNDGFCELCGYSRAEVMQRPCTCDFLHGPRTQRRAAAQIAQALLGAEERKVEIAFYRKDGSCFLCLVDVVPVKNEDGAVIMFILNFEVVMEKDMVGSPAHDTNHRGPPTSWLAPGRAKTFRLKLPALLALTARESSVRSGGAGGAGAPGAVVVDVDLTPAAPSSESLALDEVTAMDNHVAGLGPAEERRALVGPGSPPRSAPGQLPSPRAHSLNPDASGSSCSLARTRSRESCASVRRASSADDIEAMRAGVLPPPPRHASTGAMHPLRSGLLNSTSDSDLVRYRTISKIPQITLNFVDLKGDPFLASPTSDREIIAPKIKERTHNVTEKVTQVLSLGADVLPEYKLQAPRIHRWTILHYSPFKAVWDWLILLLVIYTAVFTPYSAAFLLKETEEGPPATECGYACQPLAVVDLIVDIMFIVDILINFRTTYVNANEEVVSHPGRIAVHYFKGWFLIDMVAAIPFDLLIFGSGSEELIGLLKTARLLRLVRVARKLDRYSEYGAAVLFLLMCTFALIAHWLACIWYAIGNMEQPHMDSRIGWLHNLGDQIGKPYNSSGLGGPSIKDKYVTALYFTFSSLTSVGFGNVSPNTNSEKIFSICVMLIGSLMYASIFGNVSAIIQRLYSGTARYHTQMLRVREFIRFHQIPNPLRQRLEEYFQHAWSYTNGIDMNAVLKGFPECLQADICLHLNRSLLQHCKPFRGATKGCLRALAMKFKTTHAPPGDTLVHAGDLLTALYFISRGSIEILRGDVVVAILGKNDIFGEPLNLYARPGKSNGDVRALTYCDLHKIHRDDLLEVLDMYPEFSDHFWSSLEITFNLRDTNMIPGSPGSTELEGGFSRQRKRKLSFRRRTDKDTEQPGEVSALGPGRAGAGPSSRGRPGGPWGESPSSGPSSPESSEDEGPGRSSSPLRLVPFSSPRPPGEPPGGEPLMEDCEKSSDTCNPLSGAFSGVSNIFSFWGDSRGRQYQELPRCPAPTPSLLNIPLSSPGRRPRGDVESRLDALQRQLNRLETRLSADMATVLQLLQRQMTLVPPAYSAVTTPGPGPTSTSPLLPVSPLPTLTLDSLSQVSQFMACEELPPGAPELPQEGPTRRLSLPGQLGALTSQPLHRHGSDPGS

SMILES: CC(=O)Nc1cc(Nc2cc(NC3CC3)n3ncc(C#N)c3n2)ccc1N(C)CCN(C)C
- solubility at 24 h [1]: > 1000 µM
- microsomal CLint [2]: 9 µL/min/mg
- hepatocyte CLint [3]: 32 µL/min/1e6 cells
- IC50 [4]: 4000 nM
- Kd [5]: 0.0482 nM
- GI50 [6]: 30 nM
- GI50 [7]: 80 nM
- GI50 [8]: 30 nM
- AUC (Rattus norvegicus): 0.36 µM·h
- fraction unbound at 10 µM [9]: 0.26
- Drug metabolism (Hepatocyte): metabolite_detected
- Drug metabolism (Liver microsome [10]): metabolite_notdetected
- Drug metabolism (Liver microsome [11]): metabolite_notdetected
- IC50 [12]: 75 nM
- IC50 [13]: < 3 nM
- IC50 (Casein kinase II): 1 nM

— ChEMBL document CHEMBL3808365, “Potent and Selective CK2 Kinase Inhibitors with Effects on Wnt Pathway Signaling in Vivo” (ACS Med Chem Lett, 2016)
